This is an account of results in ChEMBL document CHEMBL1127554, “Design, synthesis, and study of 9-substituted ellipticine and 2-methylellipticinium analogues as potential CNS-selective antitumor agents” (1994).

Assay [1] deals with Tumor Cell line. In words: GI50 was measured In vitro as the ratio of the mean activity for all non-CNS tumor cell lines over the mean activity of the CNS tumor subpanel (eight cell lines). The class given is functional, Homo sapiens. In outline: (§1)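 Ratio of the mean activity (μM) over all non-CNS tumour cell lines (ca. 40-50 lines) to the mean activity (μM) of the CNS subpanel (eight lines). Activity was taken from PG vs log concentration curves: GI50 at PG +50%, TGI at PG 0%.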

In assay [2] the test system is Tumor Cell line. In words: LC50 was given In vitro as -50% percent growth (PG), measured as concentration of compound required to inhibit disease oriented human tumor cell line panels; Value ranges from 12.30->100. Format: functional. The following applies: read-out: LC50 (the source's name). In outline: (§2)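 Human tumor cell line panel tested in vitro. Percent growth (PG) plotted against log drug concentration to give dose-response curves. LC50 is the concentration where PG equals -50%; GI50 and TGI are taken at +50% and 0%. Values are means across the full panel, with values beyond the tested limits (> or <) included in the mean.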

Assay [3] relates to Tumor Cell line. In words: TGI was measured In vitro as the ratio of the mean activity for all non-CNS tumor cell lines over the mean activity of the CNS tumor subpanel (eight cell lines). The class given is functional, Homo sapiens. An outline of the steps: as §1
Assay [4] concerns Tumor Cell line. The experiment in a line: GI50 was given In vitro as +50% percent growth (PG), measured as concentration of compound required to inhibit disease oriented human tumor cell line panels; Value ranges from 0.62-2.95. The class given is functional. An outline of the steps: (§3)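 Human tumour cell line panel; percent growth plotted against log drug concentration to give dose-response curves. GI50 is the concentration giving PG +50%, and TGI the concentration giving PG 0%. Values are mean inhibitory concentrations over the entire panel. PG values at either limit (> or <) are included in the mean.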

For assay [5], the system named is Tumor Cell line. The experiment in a line: LC50 was given In vitro as -50% percent growth (PG), measured as concentration of compound required to inhibit disease oriented human tumor cell line panels; Value ranges from 22.91->55. Format: functional. The following applies: read-out: LC50 (the source's name). An outline of the steps: as §2
The subject of assay [6] is Tumor Cell line. The experiment in a line: LC50 was measured In vitro as the ratio of the mean activity for all non-CNS tumor cell lines over the mean activity of the CNS tumor subpanel (eight cell lines). The class given is functional, Homo sapiens. An outline of the steps: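 Same PG dose-response panel. LC50 (μM) is averaged separately over the non-CNS lines (ca. 40-50 lines) and the CNS subpanel (eight lines). The ratio is the non-CNS mean divided by the CNS mean.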

Assay [7] deals with Tumor Cell line. The experiment in a line: GI50 was given In vitro as +50% percent growth (PG), measured as concentration of compound required to inhibit disease oriented human tumor cell line panels; Value ranges from 0.51-12.88. The class given is functional. In outline: as §3
In assay [8] the test system is Tumor Cell line. The experiment in a line: LC50 was given In vitro as -50% percent growth (PG), measured as concentration of compound required to inhibit disease oriented human tumor cell line panels; Value ranges from 16.98->100. Format: functional. The settings on record: read-out: LC50 (the source's name). An outline of the steps: as §2
The subject of assay [9] is Tumor Cell line. In words: LC50 was given In vitro as -50% percent growth (PG), measured as concentration of compound required to inhibit disease oriented human tumor cell line panels; Value ranges from 67.61->100. The class given is functional. The following applies: read-out: LC50 (the source's name). An outline of the steps: as §2
In assay [10] the test system is Tumor Cell line. The experiment in a line: GI50 was given In vitro as +50% percent growth (PG), measured as concentration of compound required to inhibit disease oriented human tumor cell line panels; Value ranges from 0.23-29.5. Format: functional. An outline of the steps:
as §3

Assay [11] has as its system Tumor Cell line. The experiment in a line: TGI was given In vitro as 0% percent growth (PG), measured as concentration of compound required to inhibit disease oriented human tumor cell line panels; Value ranges from 2-5.50. The class given is functional. In outline:
as §3

For assay [12], the system named is Tumor Cell line. The experiment in a line: LC50 was given In vitro as -50% percent growth (PG), measured as concentration of compound required to inhibit disease oriented human tumor cell line panels; Value ranges from 4.09->100. The class given is functional. The following applies: read-out: LC50 (the source's name). An outline of the steps: as §2
For assay [13], the system named is Tumor Cell line. In words: LC50 was given In vitro as -50% percent growth (PG), measured as concentration of compound required to inhibit disease oriented human tumor cell line panels; Value ranges from 5.25->100. The class given is functional. The settings on record: read-out: LC50 (the source's name). In outline: as §2
The subject of assay [14] is Tumor Cell line. The experiment in a line: GI50 was given In vitro as +50% percent growth (PG), measured as concentration of compound required to inhibit disease oriented human tumor cell line panels; Value ranges from 0.32-2. Format: functional. An outline of the steps: as §3
Assay [15] concerns Tumor Cell line. In words: TGI was given In vitro as 0% percent growth (PG), measured as concentration of compound required to inhibit disease oriented human tumor cell line panels; Value ranges from 0.30->100. Format: functional.
The test system of assay [16] is Tumor Cell line. The experiment in a line: GI50 was given In vitro as +50% percent growth (PG), measured as concentration of compound required to inhibit disease oriented human tumor cell line panels; Value ranges from 0.02->100. The class given is functional. An outline of the steps:
as §3

The subject of assay [17] is Tumor Cell line. In words: LC50 was given In vitro as -50% percent growth (PG), measured as concentration of compound required to inhibit disease oriented human tumor cell line panels; Value ranges from 1.20->100. The settings on record: read-out: LC50 (the source's name). The class given is functional.
In assay [18] the test system is Tumor Cell line. In words: LC50 was given In vitro as -50% percent growth (PG), measured as concentration of compound required to inhibit disease oriented human tumor cell line panels; Value ranges from 4.68-100. Format: functional. The following applies: read-out: LC50 (the source's name). In outline: as §2
Assay [19] has as its system Tumor Cell line. The experiment in a line: LC50 was given In vitro as -50% percent growth (PG), measured as concentration of compound required to inhibit disease oriented human tumor cell line panels. The class given is functional. The settings on record: read-out: LC50 (the source's name). An outline of the steps:
as §2

Turning to `Cc1c2cc[n+](C)cc2c(C)c2c1[nH]c1ccc(OCC(F)(F)F)cc12.[I-]`, in the assay with Tumor Cell line [1], the GI50 ratio was 6.26. Further, in the assay with Tumor Cell line [2], the CC50 was above 79.4 µM. Also, the TGI ratio in the assay with Tumor Cell line [3] was 9.11. In the assay with Tumor Cell line [4], the GI50 (as a rule, the concentration at which growth is held to half of that of the control) came out at 1580 nM.
Regarding `Cc1c2cc[n+](C)cc2c(C)c2c1[nH]c1ccc(O)c(OCC(F)(F)F)c12.[I-]`, the CC50 in the assay with Tumor Cell line [5] is above 50.1 µM. In the assay with Tumor Cell line [6], the LC50 ratio amounted to 1.35. In the assay on Tumor Cell line [7], this compound showed a GI50 of 2240 nM. Moreover, the GI50 ratio with Tumor Cell line [1] worked out at 5.65. The TGI ratio with Tumor Cell line [3] is 3.89.
Take `Cc1c2cc[n+](C)cc2c(C)c2c1[nH]c1ccc(Oc3ccccc3)cc12.[I-]`: the GI50 ratio in the assay with Tumor Cell line [1] worked out at 3.05. In addition, the CC50 in the assay on Tumor Cell line [8] is above 93.3 µM. For the same compound, the TGI ratio in the assay with Tumor Cell line [3] is 2.06.
On to `CC(=O)[O-].Cc1c2cc[n+](C)cc2c(C)c2c1[nH]c1ccc(Oc3ccccc3)cc12`, for which the GI50 ratio in the assay with Tumor Cell line [1] amounted to 3.48. Further, the CC50 in the assay on Tumor Cell line [9] was above 97.7 µM. The same compound gave a GI50 in the assay with Tumor Cell line [10] of 1820 nM. In addition, in the assay with Tumor Cell line [3], the TGI ratio came out at 3.06.
As to `Cc1c2ccncc2c(C)c2c1[nH]c1ccc(OCC(F)(F)F)cc12`, the LC50 ratio with Tumor Cell line [6] was found to be 0.74. In addition, in the assay with Tumor Cell line [1], the GI50 ratio was found to be 0.63. In addition, in the assay on Tumor Cell line [11], total growth inhibition (TGI) required 3.24 µM. In addition, the CC50 with Tumor Cell line [12] was above 8.13 µM. For the same compound, the TGI ratio with Tumor Cell line [3] is 0.73. The same compound showed a GI50 in the assay with Tumor Cell line [4] of 1580 nM.
For the compound `Cc1c2ccncc2c(C)c2c1[nH]c1ccc(OC(C)C)cc12`, the CC50 in the assay on Tumor Cell line [13] was above 6.61 µM. Besides, the GI50 ratio in the assay with Tumor Cell line [1] came out at 0.78. The compound further came in with a GI50 in the assay on Tumor Cell line [14] of 1320 nM. Also, the TGI ratio in the assay on Tumor Cell line [3] is 0.9.
Consider `CC(=O)[O-].COc1ccc2[nH]c3c(C)c4cc[n+](C)cc4c(C)c3c2c1`, for which, in the assay with Tumor Cell line [15], the TGI (commonly the concentration at which net growth stops) is above 14.8 µM. Further, in the assay on Tumor Cell line [1], the GI50 ratio was determined as 16.7. Besides, the 50% growth inhibitory concentration (GI50) with Tumor Cell line [16] was above 1860 nM. For the same compound, the TGI ratio in the assay with Tumor Cell line [3] amounted to 33.9. Also, in the assay on Tumor Cell line [17], the CC50 was above 49 µM.
On to `CCOc1ccc2[nH]c3c(C)c4ccncc4c(C)c3c2c1`, for which, in the assay with Tumor Cell line [6], the LC50 ratio turned out to be 1.7. In the assay with Tumor Cell line [1], the GI50 ratio was determined as 0.89. In addition, in the assay with Tumor Cell line [18], the CC50 is above 8.32 µM. Besides, the TGI ratio in the assay on Tumor Cell line [3] worked out at 1.32.
In the case of `CC(=O)[O-].Cc1c2cc[n+](C)cc2c(C)c2c1[nH]c1ccc(O)cc12` [ELLIPTINIUM ACETATE], the GI50 ratio with Tumor Cell line [1] is 6.28. Further, the TGI ratio in the assay with Tumor Cell line [3] is 9.34. In the assay with Tumor Cell line [19], the CC50 was above 100 µM.
